The source made the active and inactive calls. The calls are words filed in the database; no cut-off is given here.
Experiments:
[1] = Antidiabetic nephropathic activity in rat HBZY-1 cells assessed as inhibition of high concentration glucose-induced IL-6 production at 10 uM treated 1 hr before glucose challenge measured after 24 hrs by ELISA; format: functional, cell-based
Summary of the method: (§1)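 HBZY-1 rat mesangial cells (passages 3–10) were grown in DMEM with 5.6 mM glucose, 20% FCS and 10 mM HEPES. At 80% confluence they were arrested in 0.5% FCS for 24 h, then pretreated with compound for 1 h and stimulated with high glucose (25 mM) for 24 h. Supernatant IL-6, fibronectin or collagen IV was measured by sandwich ELISA, normalized to total cell protein (BCA), and compared by ANOVA.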

[2] = Cytotoxicity against rat HBZY-1 cells assessed as cell viability at 10 uM after 48 hrs by MTT assay; format: cell-based; settings: hbzy-1, 48 h
Summary of the method: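 Cells were seeded at 10⁴ per well and held in serum-free medium for 24 h. They were exposed to compound at 10 μM, or left without it, for 48 h. MTT (5 mg/mL stock) was added for 4 h at 37 °C, the formazan was dissolved in DMSO, and A570 was read. Values were normalized to control-medium cells.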

[3] = Antidiabetic nephropathic activity in rat HBZY-1 cells assessed as inhibition of high concentration glucose-induced fibronectin production at 10 uM treated 1 hr before glucose challenge measured after 24 hrs by ELISA; format: functional, cell-based; summary of the method: as §1
[4] = Antidiabetic nephropathic activity in rat HBZY-1 cells assessed as inhibition of high concentration glucose-induced collagen-4 production at 10 uM treated 1 hr before glucose challenge measured after 24 hrs by ELISA; format: functional, cell-based; summary of the method: as §1
[5] = Antidiabetic nephropathic activity in rat HBZY-1 cells assessed as inhibition of high concentration glucose-induced IL-6 production at 88 uM treated 1 hr before glucose challenge measured after 24 hrs by ELISA; format: functional, cell-based
[6] = Antidiabetic nephropathic activity in rat HBZY-1 cells assessed as inhibition of high concentration glucose-induced IL-6 production at 35 uM treated 1 hr before glucose challenge measured after 24 hrs by ELISA; format: functional, cell-based; summary of the method: as §1

Row | SMILES | inhibition [1] | Activity [2] | inhibition [3] | inhibition [4] | inhibition [5] | inhibition [6]
1 | COc1cc(C)cc2c1C(=O)c1c(O)cc(O)cc1C2=O | Active | – | – | – | – | –
2 | Cc1cc(O)c2c(c1)C(=O)c1cccc(O)c1C2=O [CHRYSOPHANOL] | Active | Non-toxic | Active | Active | – | –
3 | COc1cc(O)c2c(c1)[C@](O)([C@@H]1O[C@H](CO)[C@@H](O)[C@H](O)[C@H]1O)c1cc(C)cc(O)c1C2=O | Active | – | – | – | – | –
4 | Cc1cc(O)c2c(c1)[C@@](O)([C@@H]1O[C@H](CO)[C@@H](O)[C@H](O)[C@H]1O)c1cc(O)cc(O)c1C2=O | – | Non-toxic | Active | Active | – | –
5 | COC(=O)C1=CC(=O)C=C(OC)C12Oc1cc(C)cc(OC)c1C2=O (stereo unspecified) [TRYPACIDIN] | Active | Non-toxic | Active | Active | – | –
6 | COc1cc(O)c2c(c1)[C@@](O)([C@@H]1O[C@H](CO)[C@@H](O)[C@H](O)[C@H]1O)c1cc(C)cc(O)c1C2=O | Active | Non-toxic | Active | Active | – | –
7 | O=C(O)c1cc(O)c2c(c1)C(=O)c1cccc(O)c1C2=O | – | – | – | – | Active | inactive
8 | COc1cc(O)c2c(c1)C(=O)c1cc(C)cc(O)c1C2=O [PHYSCION] | Active | Non-toxic | Active | Active | – | –
9 | COc1cc(O)cc2c1C(=O)c1c(O)cc(C)cc1C2=O [QUESTIN] | Active | Non-toxic | Active | Active | – | –
10 | O=C1c2cccc(O)c2C(=O)c2c(O)cc(CO)cc21 | Active | – | – | – | – | –
11 | Cc1cc(O)c2c(c1)C(=O)c1cc(O)cc(O[C@@H]3O[C@H](CO)[C@@H](O)[C@H](O)[C@H]3O)c1C2=O | Active | – | – | – | – | –
12 | Cc1cc(O)c2c(c1)C(=O)c1cc(O)cc(O)c1C2=O [EMODIN] | Active | Non-toxic | Active | Active | – | –
13 | COC(=O)c1cc(O)cc(OC)c1C(=O)c1c(O)cc(C)cc1OC | Active | Non-toxic | Active | Active | – | –
14 | Cc1cc(O[C@@H]2O[C@H](CO)[C@@H](O)[C@H](O)[C@H]2O)c(C(=O)c2c(O)cccc2O)c(C(=O)O)c1 | Active | Non-toxic | Active | Active | – | –
15 | CC(=O)OC[C@H]1O[C@@H](Oc2cc(O)cc3c2C(=O)c2c(O)cc(C)cc2C3=O)[C@H](O)[C@@H](O)[C@@H]1O | Active | – | – | – | – | –
16 | COC(=O)c1c(OC)c(O)cc(OC)c1C(=O)c1c(O)cc(C)cc1OC [ASPERFUMIN] | Active | Non-toxic | Active | Active | – | –

Reference: ChEMBL document CHEMBL2396596, “Anthraquinone derivatives from Rumex plants and endophytic Aspergillus fumigatus and their effects on diabetic nephropathy” (Bioorg Med Chem Lett, 2013)
